Active and inactive are the calls of the source. No cut-off for these calls is given here.
Test system: not listed separately
Assay: Inhibition of calf intestinal adenosine deaminase type 1 by spectrophotometric assay
Parameters: species or system Bos taurus
Conditions: not given
Outline: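 Commercial calf intestinal adenosine deaminase (type I) was assayed with adenosine as substrate plus the analogue, both in 0.05 M phosphate buffer, pH 7.0, at 25 °C. Mode of inhibition and Ki were derived from the kinetics.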

| SMILES | Ki |
| --- | --- |
| Nc1ncnc2c1ncn2[C@H]1O[C@@H]([C@H](O)CO)[C@@H](O)[C@@H]1O | Not Active |

Same assay, conditions: read-out: Ki

| SMILES | Ki [µM] |
| --- | --- |
| Nc1ncnc2c1ncn2[C@@H]1O[C@@H]([C@@H](O)CO)[C@@H](O)[C@H]1O | 120 |
| Nc1ncnc2c1ncn2[C@@H]1O[C@H]([C@H](O)CO)[C@H](O)[C@@H]1O | 670 |
| Nc1ncnc2c1ncn2[C@H]1O[C@H]([C@H](O)CO)[C@H](O)[C@@H]1O | 240 |
| Nc1ncnc2c1ncn2[C@@H]1O[C@H]([C@@H](O)CO)[C@H](O)[C@H]1O | 180 |
| Nc1ncnc2c1ncn2[C@H]1O[C@H]([C@@H](O)CO)[C@H](O)[C@@H]1O | 120 |

Organism: Bos taurus
Assay: Activity at calf intestinal adenosine deaminase type 1 by spectrophotometric assay
Conditions: not given

| Km | Vmax | SMILES |
| --- | --- | --- |
| inactive | inactive | C[C@H](O)[C@@H]1O[C@H](n2cnc3c(N)ncnc32)[C@@H](O)[C@@H]1O |
| 280 µM | 0.092 µmol/min/mg | Nc1ncnc2c1ncn2[C@@H]1O[C@@H]([C@@H](O)CO)[C@@H](O)[C@H]1O |
| 670 µM | 0.326 µmol/min/mg | C[C@H](O)[C@@H]1O[C@@H](n2cnc3c(N)ncnc32)[C@H](O)[C@@H]1O |
| inactive | inactive | C[C@@H](O)[C@@H]1O[C@@H](n2cnc3c(N)ncnc32)[C@H](O)[C@@H]1O |
| inactive | inactive | Nc1ncnc2c1ncn2[C@H]1O[C@@H]([C@H](O)CO)[C@@H](O)[C@@H]1O |
|  | 220 µmol/min/mg | Nc1ncnc2c1ncn2[C@@H]1O[C@H](CO)[C@@H](O)[C@H]1O |
| 21 µM | 61 µmol/min/mg | C[C@H](O)[C@H]1O[C@@H](n2cnc3c(N)ncnc32)[C@H](O)[C@@H]1O |
| 320 µM | 25 µmol/min/mg | C[C@H](O)[C@H]1O[C@@H](n2cnc3c(N)ncnc32)[C@H](O)[C@H]1O |

Continued, compound first:

| SMILES | Km | Vmax |
| --- | --- | --- |
| C[C@@H](O)[C@@H]1O[C@H](n2cnc3c(N)ncnc32)[C@@H](O)[C@@H]1O | inactive | inactive |
| Nc1ncnc2c1ncn2[C@@H]1O[C@H]([C@@H](O)CO)[C@H](O)[C@H]1O | 260 µM | 0.178 µmol/min/mg |
| C[C@@H](O)[C@@H]1O[C@@H](n2cnc3c(N)ncnc32)[C@H](O)[C@H]1O | 230 µM | 0.105 µmol/min/mg |
| C[C@@H](O)[C@H]1O[C@H](n2cnc3c(N)ncnc32)[C@@H](O)[C@@H]1O | inactive | inactive |
| C[C@H](O)[C@H]1O[C@H](n2cnc3c(N)ncnc32)[C@@H](O)[C@@H]1O | inactive | inactive |
| C[C@@H](O)[C@H]1O[C@@H](n2cnc3c(N)ncnc32)[C@H](O)[C@@H]1O | 78 µM | 0.792 µmol/min/mg |
